Assay results from ChEMBL document CHEMBL3232893, “Design of antiviral stapled peptides containing a biphenyl cross-linker” (Bioorg Med Chem Lett, 2014).
pIC50, pKd: −log10 of the molar value. Bridge positions count the residues as written; N and C are the ends. Square brackets hold non-standard residues; d marks the D form. Peptide text beside a SMILES is read from it. R8 = C=CCCCCCC[C@@](C)(N)C(=O)O; S5 = C=CCCC[C@](C)(N)C(=O)O

How the values were obtained:
[1] = Cytotoxicity against human TZM-bl cells after 3 days by XTT assay; format: cell-based
[2] = Cytotoxicity against human MT2 cells after 4 days by XTT assay; format: cell-based
[3] = test system: Human immunodeficiency virus 1; test: Antiviral activity against HIV-1 NL4-3-HXB2 pseudovirus co-transfected with luciferase gene infected in human TZM-bl cells assessed as reduction of luciferase production after 3 days by single-cycle neutralization assay; format: functional, organism-based; conditions: Human immunodeficiency virus 1, NL4-3-HXB2, TZM-bl, 72 h
How it was run: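 Single-cycle neutralization in TZM-bl cells; read-out is reduction of luciferase production. IC50 derived from dose-response.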

[4] = test system: Human immunodeficiency virus 1; test: Antiviral activity against HIV-1 3B infected in human MT-2 cells assessed as reduction in p24 antigen level incubated for overnight measured on fourth day post infection by multi-cycle infection assay based sandwich ELISA; format: functional, organism-based; conditions: Human immunodeficiency virus 1, 3B, MT2
How it was run: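 Multi-cycle infection in MT-2 cells; read-out is reduction of p24 levels. IC50 derived from dose-response.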

[5] = Drug uptake in human HEK293T cells assessed as increase in fluorescence at 5 uM after 2 hrs by confocal microscopy; format: ADME, cell-based; conditions: hek-293t
How it was run: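 HEK293T cells were incubated with 5 μM FITC-labeled peptide at 37°C for 2 h. Intracellular fluorescence was imaged by confocal microscopy, with DIC images alongside.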

[6] = Binding affinity to HIV-1 capsid protein C-terminal domain M184A/W185A mutant at 15 uM by isothermal titration calorimetric analysis; set-up: species or system Human immunodeficiency virus 1
How it was run: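 ITC: 350 μM CTD M184A/W185A mutant titrated in 10 μL aliquots into 15 μM peptide in the cell. The integrated binding isotherm was fitted to a single-site binding equation to give Kd.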

[7] = Binding affinity to HIV-1 C-terminal domain of capsid protein p24; set-up: species or system Human immunodeficiency virus 1

pIC50 [3] | pIC50 [4] | Drug uptake [5] | SMILES | CC50 at 72 h [1] | CC50 at 96 h [2] | pKd [6] | pKd [7]
5.80 | 5.24 |  | CC[C@H](C)[C@H](NC(C)=O)C(=O)N[C@@H](CO)C(=O)N[C@@H](Cc1ccccc1)C(=O)N[C@@H]1CSCc2ccc(cc2)-c2ccc(cc2)CSC[C@@H](C(=O)N[C@@H](CCC(=O)O)C(=O)N[C@@H](CO)C(=O)NCC(=O)N[C@@H](CO)C(N)=O)NC(=O)[C@H](Cc2ccc(O)cc2)NC(=O)[C@H](Cc2ccc(O)cc2)NC(=O)[C@H](CC(N)=O)NC(=O)[C@H](CC(C)C)NC(=O)[C@H](CC(C)C)NC(=O)[C@H](CCC(N)=O)NC1=O | > 102 µM | 51 µM |  | 
5.70 | 5.82 |  | CC[C@H](C)[C@H](N)C(=O)N[C@@H](CO)C(=O)N[C@@H](Cc1ccccc1)C(=O)N[C@]1(C)CCCCCC/C=C\CCC[C@@](C)(C(=O)N[C@@H](CCC(=O)O)C(=O)N[C@@H](CO)C(=O)NCC(=O)N[C@@H](CO)C(=O)O)NC(=O)[C@H](Cc2ccc(O)cc2)NC(=O)[C@H](Cc2ccc(O)cc2)NC(=O)[C@H](CC(=O)O)NC(=O)[C@H](CC(C)C)NC(=O)[C@H](CC(C)C)NC(=O)[C@H](CCC(=O)O)NC1=O (H-ISF[R8]ELLDYY[S5]ESGS-OH; staple (Z) 4-11) | > 189 µM | > 189 µM |  | 

The next lines start with the molecule.

SMILES | pIC50 [3] | pIC50 [4] | Drug uptake [5] | CC50 at 72 h [1] | CC50 at 96 h [2] | pKd [6] | pKd [7]
CC[C@H](C)[C@H](NC(C)=O)C(=O)N[C@@H](CO)C(=O)N[C@@H](Cc1ccccc1)C(=O)N[C@@H]1CSCc2ccc(cc2)-c2ccc(cc2)CSC[C@@H](C(=O)N[C@@H](CCC(=O)O)C(=O)N[C@@H](CO)C(=O)NCC(=O)N[C@@H](CO)C(N)=O)NC(=O)[C@H](C)NC(=O)[C@H](Cc2ccc(O)cc2)NC(=O)[C@H](CC(=O)O)NC(=O)[C@H](CC(C)C)NC(=O)[C@H](CC(C)C)NC(=O)[C@H](CCC(=O)O)NC1=O | 4.76 | 4.85 |  | > 107 µM | > 107 µM |  | 
CC[C@H](C)[C@H](NC(=S)Nc1ccc(-c2c3ccc(=O)cc-3oc3cc(O)ccc23)c(C(=O)O)c1)C(=O)N[C@@H](CO)C(=O)N[C@@H](Cc1ccccc1)C(=O)N[C@@H]1CSCc2ccc(cc2)-c2ccc(cc2)CSC[C@@H](C(=O)N[C@@H](CCC(=O)O)C(=O)N[C@@H](CO)C(=O)NCC(=O)N[C@@H](CO)C(=O)O)NC(=O)[C@H](Cc2ccc(O)cc2)NC(=O)[C@H](Cc2ccc(O)cc2)NC(=O)[C@H](CC(=O)O)NC(=O)[C@H](CC(C)C)NC(=O)[C@H](CC(C)C)NC(=O)[C@H](CCC(=O)O)NC1=O |  |  | Active |  |  |  | 
CC[C@H](C)[C@H](N)C(=O)N[C@H](C(=O)N[C@@H](Cc1ccccc1)C(=O)N[C@@H](CCC(=O)O)C(=O)N[C@@H](CC(=O)O)C(=O)N[C@@H](CC(C)C)C(=O)N[C@@H](CC(C)C)C(=O)N[C@@H](CC(=O)O)C(=O)N[C@@H](Cc1ccc(O)cc1)C(=O)N[C@@H](Cc1ccc(O)cc1)C(=O)NCC(=O)N1CCC[C@H]1C(=O)O)[C@@H](C)O (H-ITFEDLLDYYGP-OH) | < 3.87 | < 3.87 |  | > 135 µM | > 135 µM | 5.08 | 4.82
